Laboratory results reported in ChEMBL document CHEMBL1124174, “Substituted benzamides. 1. Potential nondopaminergic antagonists of chemotherapy-induced nausea and emesis” (J Med Chem, 1988).
Where “and” joins values, the source holds several entries; their conditions need not be identical. Equal values may be shown once.

Tests used:
[1] = target: D(2) dopamine receptor (Canis lupus familiaris) (UniProt Q9GJU1); test: In vivo antagonism activity against dopamine D2 receptor was measured as emesis in dog when administered subcutaneously; format: functional, organism-based
D(2) dopamine receptor = D(2) dopamine receptor (Rattus norvegicus, UniProt P61169); test: In vitro antagonistic activity against Dopamine receptor D2 was evaluated for the inhibition of [3H]spiperone binding
In short: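 Rat striatal membranes were prepared by differential centrifugation in 50 mM Tris pH 7.4 at 4 °C. Membrane protein (10 mg) was incubated 15 min at 37 °C with 0.1 nM [3H]spiperone and varying competitor concentrations. Buffer: 50 mM Tris HCl pH 7.5, 0.1% ascorbic acid, pargyline, 120 mM NaCl, 5 mM KCl, 2 mM CaCl2, 1 mM MgCl2. (+)-Butaclamol defined nonspecific binding. Bound ligand was collected by filtration and scintillation counted. IC50 by log-logit regression.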

Canis familiaris [2] = test: In vivo antagonism of cisplatin-induced emesis in dog measured as emetic episodes, twice the dose of 1 mg/kg in 2 dogs; format: functional, Canis lupus familiaris
In short: (§1)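 Nonfasted mature male or female beagles were dosed sc twice, 30 min before and 120 min after cisplatin (3 mg/kg iv; 3 mg/mL in warm 0.9% saline, used immediately). Emesis was observed up to 5 h; events within 2 min counted as one episode. Results were given as mean emetic episodes and % protection versus a dynamic control (historical and concurrent saline means pooled). t test versus saline.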

Canis familiaris [3] = test: In vivo antagonism of cisplatin-induced emesis in dog measured as percentage protection for twice the dose of 1 mg/kg in 2 dogs; format: functional, Canis lupus familiaris; in short: as §1
Mustela putorius furo [4] = test: In vivo antagonism of cisplatin-induced emesis in ferret measured as emetic episodes, twice the dose of 3 mg/kg and in 2 ferrets; format: functional
In short: (§2)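 Nonfasted castrated male Fitch ferrets (1–1.5 kg) had jugular catheters implanted ≥48 h earlier under anesthesia. Compounds or saline were given iv twice, 5 min before and 90 min after cisplatin (12 mg/kg iv; 12 mg/mL in warm 0.9% saline). Emesis was observed up to 4 h; events within 1 min counted as one episode. Results were given as mean emetic episodes and % protection versus a pooled historical/concurrent control. t test versus saline.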

Mustela putorius furo [5] = test: In vivo antagonism of cisplatin-induced emesis in ferret measured as percentage protection for twice the dose of 3 mg/kg and in 2 ferrets; format: functional; in short: as §2
[6] = target: D(2) dopamine receptor (Rattus norvegicus) (UniProt P61169); test: In vivo antagonism activity against D2 receptor was measured as stereotypy in rat when administered subcutaneously; format: functional, organism-based
In short: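 Male Long Evans rats (275 g) were dosed sc in dilute aqueous HCl (pH 4.5-5.5) 30 min before apomorphine (1 mg/kg sc).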

[7] = target: D(2) dopamine receptor (Rattus norvegicus) (UniProt P61169); test: In vivo antagonistic activity against dopamine D2 receptor was measured as catalepsy in rat when administered subcutaneously; format: functional, organism-based
In short: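 Male Long Evans rats (275 g) received graded sc doses in dilute aqueous HCl (pH 4.5-5.5). They were observed 180 min for catalepsy, scored when the animal stayed stationary ≥15 s on a four-cork template.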

Canis familiaris [8] = test: In vivo antagonism of cisplatin-induced emesis in dog measured as percentage protection for twice the dose of 0.1 mg/kg in 2 dogs; format: functional, Canis lupus familiaris; in short: as §1
Canis familiaris [9] = test: In vivo antagonism of cisplatin-induced emesis in dog measured as percentage protection for twice the dose of 0.3 mg/kg in 2 dogs; format: functional, Canis lupus familiaris; in short: as §1
Canis familiaris [10] = test: In vivo protection against cisplatin-induced emesis in dog measured as emetic episodes for twice the dose of 0.1 mg/kg and in 3 […]; format: functional, Canis lupus familiaris
Canis familiaris [11] = test: In vivo protection against cisplatin-induced emesis in dog measured as emetic episodes for twice the dose of 0.3 mg/kg and in 5 […]; format: functional, Canis lupus familiaris
Canis familiaris [12] = test: In vivo protection against cisplatin-induced emesis in dog measured as emetic episodes for twice the dose of 0.9 mg/kg and in 3 […]; format: functional, Canis lupus familiaris
Canis familiaris [13] = test: In vivo antagonism of cisplatin-induced emesis in dog measured as emetic episodes, twice the dose of 0.1 mg/kg in 2 dogs; format: functional, Canis lupus familiaris; in short: as §1
Canis familiaris [14] = test: In vivo antagonism of cisplatin-induced emesis in dog measured as emetic episodes, twice the dose of 0.3 mg/kg in 2 dogs; format: functional, Canis lupus familiaris; in short: as §1
Canis familiaris [15] = test: In vivo protection against cisplatin-induced emesis in dog measured as percentage protection for twice the dose of 0.1 mg/kg and in 3 […]; format: functional, Canis lupus familiaris
Mustela putorius furo [16] = test: In vivo protection against cisplatin-induced emesis in ferret measured as emetic episodes for twice the dose of 0.3 mg/kg and in 6 ferrets; format: functional
In short: (§3)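 Nonfasted castrated male Fitch ferrets (1–1.5 kg) carried jugular vein catheters implanted at least 48 h earlier under general anesthesia. Test compound or saline was given iv twice, 5 min before and 90 min after cisplatin (12 mg/kg iv; 12 mg/mL in warm saline). Emesis was watched for 4 h, with events within 1 min counted as one episode. % protection is relative to a pooled historical-plus-concurrent control, with t test versus saline.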

Mustela putorius furo [17] = test: In vivo protection against cisplatin-induced emesis in ferret measured as emetic episodes for twice the dose of 2.7 mg/kg and in 3 ferrets; format: functional; in short: as §3
Mustela putorius furo [18] = test: In vivo protection against cisplatin-induced emesis in ferret measured as p emetic episodes for twice the dose of 0.9 mg/kg and in 6 ferrets; format: functional; in short: as §3
Mustela putorius furo [19] = test: Cisplatin-induced emesis in ferret measured as stereotypy […] when administered iv […] twice daily; format: functional
Mustela putorius furo [20] = test: In vivo protection against cisplatin-induced emesis in ferret measured as percentage protection for twice the dose of 0.1 mg/kg and in 3 ferrets; format: functional; in short: as §3
Mustela putorius furo [21] = test: In vivo protection against cisplatin-induced emesis in ferret measured as percentage protection for twice the dose of 0.3 mg/kg and in 6 ferrets; format: functional; in short: as §3
Mustela putorius furo [22] = test: In vivo protection against cisplatin-induced emesis in ferret measured as percentage protection for twice the dose of 0.9 mg/kg and in 6 ferrets; format: functional; in short: as §3
Mustela putorius furo [23] = test: In vivo antagonism of cisplatin-induced emesis in ferret measured as emetic episodes, twice the dose of 3 mg/kg and in 3 ferrets; format: functional; in short: as §2
Mustela putorius furo [24] = test: In vivo antagonism of cisplatin-induced emesis in ferret measured as emetic episodes, twice the dose of 0.1 mg/kg and in 3 ferrets; format: functional; in short: as §2
Mustela putorius furo [25] = test: In vivo antagonism of cisplatin-induced emesis in ferret measured as emetic episodes, twice the dose of 0.3 mg/kg and in 3 ferrets; format: functional; in short: as §2
Mustela putorius furo [26] = test: In vivo protection against cisplatin-induced emesis in ferret measured as percentage protection for twice the dose of 2.7 mg/kg and in 0.1 ferrets; format: functional; settings: in the assay text read “in 3 ferrets” for “in 0.1 ferrets”; in short: as §3
Mustela putorius furo [27] = test: In vivo antagonism of cisplatin-induced emesis in ferret measured as percentage protection for twice the dose of 3 mg/kg and […]; format: functional; in short: as §2
Mustela putorius furo [28] = test: In vivo protection against cisplatin-induced emesis in ferret measured as emetic episodes for twice the dose of 0.1 mg/kg and in 3 ferrets; format: functional; in short: as §3
Canis familiaris [29] = test: cisplatin-induced emesis in dog was measured for when administered twice daily; settings: Canis lupus familiaris
Mustela putorius furo [30] = test: In vivo antagonism of cisplatin-induced emesis in ferret measured as percentage protection for twice the dose of 3 mg/kg
Canis familiaris [31] = test: In vivo protection against cisplatin-induced emesis in dog measured as percentage protection twice the dose of 0.1 mg/kg and in 3 dogs
Canis familiaris [32] = test: In vivo antagonism of cisplatin-induced emesis in dog measured as emetic episodes, twice the dose of 3 mg/kg in 2 dogs; format: functional, Canis lupus familiaris; in short: as §1
Canis familiaris [33] = test: In vivo antagonism of cisplatin-induced emesis in dog measured as emetic episodes, twice the dose of 6 mg/kg in 2 dogs; format: functional, Canis lupus familiaris; in short: as §1
Canis familiaris [34] = test: In vivo antagonism of cisplatin-induced emesis in dog measured as percentage protection for twice the dose of 3 mg/kg in 2 dogs; format: functional, Canis lupus familiaris; in short: as §1
Canis familiaris [35] = test: In vivo antagonism of cisplatin-induced emesis in dog measured as percentage protection for twice the dose of 6 mg/kg in 2 dogs; format: functional, Canis lupus familiaris; in short: as §1
Mustela putorius furo [36] = test: In vivo antagonism of cisplatin-induced emesis in ferret measured as emetic episodes, twice the dose of 1 mg/kg and in 3 ferrets; format: functional; in short: as §2
Mustela putorius furo [37] = test: In vivo antagonism of cisplatin-induced emesis in ferret measured as percentage protection for twice the dose of 3 mg/kg and in 3 ferrets; format: functional; in short: as §2
Mustela putorius furo [38] = test: In vivo antagonism of cisplatin-induced emesis in ferret measured as percentage protection for twice the dose of 31 mg/kg and in 3 ferrets; format: functional; settings: dose 1 mg/kg; in the assay text read “1 mg/kg” for “31 mg/kg”; in short: as §2

D(2) dopamine receptor (Rattus norvegicus), sequence (P61169 whole entry): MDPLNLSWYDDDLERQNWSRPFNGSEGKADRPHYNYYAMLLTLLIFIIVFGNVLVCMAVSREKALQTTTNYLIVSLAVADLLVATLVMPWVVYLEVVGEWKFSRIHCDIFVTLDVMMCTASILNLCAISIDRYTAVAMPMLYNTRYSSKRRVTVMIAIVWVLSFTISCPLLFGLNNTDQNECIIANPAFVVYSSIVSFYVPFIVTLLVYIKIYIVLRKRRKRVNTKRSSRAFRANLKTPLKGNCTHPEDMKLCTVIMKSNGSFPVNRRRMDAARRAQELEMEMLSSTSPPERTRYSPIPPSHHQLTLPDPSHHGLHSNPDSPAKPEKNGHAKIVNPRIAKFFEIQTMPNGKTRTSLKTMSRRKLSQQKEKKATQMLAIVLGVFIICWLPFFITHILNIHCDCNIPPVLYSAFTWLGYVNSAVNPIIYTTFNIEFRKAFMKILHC
D(2) dopamine receptor, sequence (P61169 whole entry): as above
D(2) dopamine receptor (Canis lupus familiaris), sequence (Q9GJU1 whole entry): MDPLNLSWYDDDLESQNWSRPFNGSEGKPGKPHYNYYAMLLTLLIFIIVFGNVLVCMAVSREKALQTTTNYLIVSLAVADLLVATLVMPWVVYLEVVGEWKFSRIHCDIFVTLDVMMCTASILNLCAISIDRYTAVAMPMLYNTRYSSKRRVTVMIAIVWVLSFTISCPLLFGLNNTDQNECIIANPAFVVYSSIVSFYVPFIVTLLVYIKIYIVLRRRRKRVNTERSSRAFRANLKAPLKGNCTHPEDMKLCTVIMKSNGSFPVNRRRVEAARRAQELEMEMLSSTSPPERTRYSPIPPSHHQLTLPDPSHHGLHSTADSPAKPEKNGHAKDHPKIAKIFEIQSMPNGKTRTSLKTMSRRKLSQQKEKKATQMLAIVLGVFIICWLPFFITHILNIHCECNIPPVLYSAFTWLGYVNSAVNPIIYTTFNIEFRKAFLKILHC

Question: `CCN(CC)CCNC(=O)c1cc(Cl)c(N)cc1OCOCCOC` was tested. Which ED50 [1] did it give?
Answer: > 3 mg/kg

Question: And the IC50 (D(2) dopamine receptor)?
Answer: > 1 µM

Question: And the Emetic episodes (Canis familiaris [2])?
Answer: 3.5

Question: What about the Protection (Canis familiaris [3]) of the same compound?
Answer: 72%

Question: And the Emetic episodes (Mustela putorius furo [4])?
Answer: 0

Question: And the Protection (Mustela putorius furo [5])?
Answer: 100%

Question: What about the ED50 [6] of the same compound?
Answer: > 40 mg/kg

Question: What about the ED50 [7] of the same compound?
Answer: > 40 mg/kg

Question: How did the Protection (Canis familiaris [8]) turn out when `CCN(CC)CCNC(=O)c1cc(Cl)c(N)cc1OC(C)C(C)=O` (stereo not given) [BATANOPRIDE] was run?
Answer: 60%

Question: And the Protection (Canis familiaris [9])?
Answer: 87%

Question: And the ED50 [1]?
Answer: > 3 mg/kg

Question: And the IC50 (D(2) dopamine receptor)?
Answer: > 1 µM

Question: And the Emetic episodes (Canis familiaris [10])?
Answer: 5

Question: And the Emetic episodes (Canis familiaris [11])?
Answer: 1.6

Question: What about the Emetic episodes (Canis familiaris [12]) of the same compound?
Answer: 0

Question: And the Emetic episodes (Canis familiaris [13])?
Answer: 0.5

Question: What about the Emetic episodes (Canis familiaris [14]) of the same compound?
Answer: 1.5

Question: And the Emetic episodes (Canis familiaris [2])?
Answer: 0.5

Question: And the Protection (Canis familiaris [3])?
Answer: 96%

Question: What about the Protection (Canis familiaris [15]) of the same compound?
Answer: 86% and 100%

Question: What about the Emetic episodes (Mustela putorius furo [16]) of the same compound?
Answer: 2.5

Question: And the Emetic episodes (Mustela putorius furo [17])?
Answer: 0.3

Question: And the Emetic episodes (Mustela putorius furo [18])?
Answer: 0.5

Question: What about the ED50 (Mustela putorius furo [19]) of the same compound?
Answer: 0.14 mg/kg

Question: What about the Protection (Mustela putorius furo [20]) of the same compound?
Answer: 53%

Question: What about the Protection (Mustela putorius furo [21]) of the same compound?
Answer: 64%

Question: What about the Protection (Mustela putorius furo [22]) of the same compound?
Answer: 93%

Question: And the Emetic episodes (Mustela putorius furo [23])?
Answer: 0.3

Question: And the Emetic episodes (Mustela putorius furo [24])?
Answer: 3.3

Question: And the Emetic episodes (Mustela putorius furo [25])?
Answer: 1

Question: And the Protection (Mustela putorius furo [26])?
Answer: 96%

Question: And the Protection (Mustela putorius furo [27])?
Answer: 96% and 54%

Question: And the Emetic episodes (Mustela putorius furo [28])?
Answer: 3.3

Question: What about the ED50 [6] of the same compound?
Answer: > 40 mg/kg

Question: What about the ED50 [7] of the same compound?
Answer: > 40 mg/kg

Question: What about the ED50 (Canis familiaris [29]) of the same compound?
Answer: 0.05 mg/kg

Question: What about the Protection (Mustela putorius furo [30]) of the same compound?
Answer: 90%

Question: What about the Protection (Canis familiaris [31]) of the same compound?
Answer: 58%

Question: Which results are given for `C#CCOc1cc(N)c(Cl)cc1C(=O)NCCN(CC)CC`?
Answer: ED50 [1]: > 1 mg/kg; Emetic episodes (Canis familiaris [32]): 3.5; IC50 (D(2) dopamine receptor): > 1 µM; Emetic episodes (Canis familiaris [33]): 2; Protection (Canis familiaris [34]): 72%; Protection (Canis familiaris [35]): 73%; Emetic episodes (Mustela putorius furo [23]): 3.3; Emetic episodes (Mustela putorius furo [36]): 4.3; Protection (Mustela putorius furo [37]): 50%; Protection (Mustela putorius furo [38]): 40%; ED50 [6]: > 40 mg/kg; ED50 [7]: > 40 mg/kg
